Consider six compounds from ChEMBL document CHEMBL1157252, “Antibacterial galloylated alkylphloroglucinol glucosides from myrtle (Myrtus communis)” (2006).

The subject of test [1] is Staphylococcus aureus. As to the kind of experiment: Antibacterial activity against epidemic methicillin-resistant Staphylococcus aureus 15 expressing MecA after 18 hrs by microtiter plate method. It is filed as functional. An outline of the steps: (§1)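 Broth microdilution MIC. Strains were grown on nutrient agar for 24 h at 37 °C. Inoculum was made to the 0.5 McFarland standard in normal saline and diluted to a final 5 × 10^5 cfu/mL. Plates were incubated for 18 h at 37 °C. MIC was taken as the lowest concentration with no observed growth, determined in duplicate.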

Test [2] concerns Staphylococcus aureus. Put plainly: Antibacterial activity against methicillin-resistant Staphylococcus aureus XU212 expressing TetK efflux pump and MecA after 18 hrs by microtiter plate method. It is filed as functional. In outline:
as §1

In test [3] the test system is Staphylococcus aureus. As to the kind of experiment: Antibacterial activity against Staphylococcus aureus RN4220 expressing MsrA efflux transporter after 18 hrs by microtiter plate method. It is filed as functional. The settings on record: for MIC: RN4220, 18 h. In outline: as §1
Test [4] has as its system Staphylococcus aureus. Put plainly: Antibacterial activity against methicillin-susceptible Staphylococcus aureus ATCC 25923 after 18 hrs by microtiter plate method. The test is classed as functional. As to conditions: for MIC: ATCC 25923, 18 h. In outline: as §1
Test [5] has as its system Staphylococcus aureus. Put plainly: Antibacterial activity against multidrug-resistant Staphylococcus aureus SA-1199B overexpressing NorA efflux transporter after 18 hrs by microtiter plate method. It is filed as functional. In outline:
as §1

For test [6], the system named is Staphylococcus aureus. Put plainly: Antibacterial activity against Staphylococcus aureus RN4220 expressing MsrA efflux transporter at 256 ug/mL after 18 hrs by microtiter plate method. It is filed as functional, organism-based. An outline of the steps: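 Strain pre-grown on nutrient agar for 24 h at 37 °C. Inoculum matched to the 0.5 McFarland standard in normal saline and diluted to a final 5 × 10^5 cfu/mL in microtiter wells. Plates incubated 18 h at 37 °C. MIC taken as the lowest concentration with no bacterial growth, determined in duplicate.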

In test [7] the test system is Staphylococcus aureus. As to the kind of experiment: Antibacterial activity against epidemic methicillin-resistant Staphylococcus aureus 15 expressing MecA at 256 ug/mL after 18 hrs by microtiter plate method. It is filed as functional, organism-based.
Test [8] has as its system Staphylococcus aureus. Put plainly: Antibacterial activity against multidrug-resistant Staphylococcus aureus SA-1199B overexpressing NorA efflux transporter at 256 ug/mL after 18 hrs by microtiter plate method. It is filed as functional, organism-based.
The subject of test [9] is Staphylococcus aureus. As to the kind of experiment: Antibacterial activity against methicillin-resistant Staphylococcus aureus XU212 expressing TetK efflux pump and MecA at 256 ug/mL after 18 hrs by microtiter plate method. The test is classed as functional, organism-based.

Values after ≈ are worked out from the molar mass of the structure shown. Active and inactive are the calls of the source. The calls are words filed in the database; no cut-off is given here.

With `CCn1cc(C(=O)O)c(=O)c2cc(F)c(N3CCNCC3)cc21` [NORFLOXACIN], the MIC is 0.5 µg/mL (≈ 1.57 µM) in the test with Staphylococcus aureus [1]; 4 µg/mL (≈ 12.5 µM) in the test on Staphylococcus aureus [2]; 2 µg/mL (≈ 6.26 µM) in the test on Staphylococcus aureus [3]; 1 µg/mL (≈ 3.13 µM) against Staphylococcus aureus [4]; 32 µg/mL (≈ 100 µM) against Staphylococcus aureus [5].

`CC(C)CC1(O)C(=O)C(C)(C)C(O[C@@H]2O[C@H](COC(=O)c3cc(O)c(O)c(O)c3)[C@@H](O)[C@H](O)[C@H]2O)C(C)(C)C1=O` (stereo partly drawn) [GALLOMYRTUCOMMULONE B]: the minimal inhibitory concentration (MIC) with Staphylococcus aureus [1] is 128 µg/mL (≈ 224 µM); with Staphylococcus aureus [2], 128 µg/mL (≈ 224 µM); against Staphylococcus aureus [3] it was 128 µg/mL (≈ 224 µM); against Staphylococcus aureus [4] it was 64 µg/mL (≈ 112 µM); in the test with Staphylococcus aureus [5], 128 µg/mL (≈ 224 µM).

Turning to `CC1(C)C=C2C(=O)C(C)(C)C(=O)C(C)(C)C2(O)OO1` (stereo not drawn), the result with Staphylococcus aureus [1], with Staphylococcus aureus [2], in the test with Staphylococcus aureus [3], in the test on Staphylococcus aureus [4] and in the test with Staphylococcus aureus [5] was inactive.

As for `CC(C)=C[C@@]1(O)C(=O)C(C)(C)C(=O)C(C)(C)[C@@H]1O[C@@H]1O[C@H](COC(=O)c2cc(O)c(O)c(O)c2)[C@@H](O)[C@H](O)[C@H]1O`, the result with Staphylococcus aureus [6], with Staphylococcus aureus [7], in the test on Staphylococcus aureus [8] and with Staphylococcus aureus [9] was inactive.

For the compound `CC(C)=C[C@]1(O)C(=O)C(C)(C)C(=O)C(C)(C)[C@@H]1O[C@@H]1O[C@H](COC(=O)c2cc(O)c(O)c(O)c2)[C@@H](O)[C@H](O)[C@H]1O`, the result in the test with Staphylococcus aureus [6], with Staphylococcus aureus [7], in the test on Staphylococcus aureus [8] and in the test with Staphylococcus aureus [9] was inactive.

For `CC(C)C[C@]1(O)C(=O)C(C)(C)C(=O)C(C)(C)[C@@H]1O[C@@H]1O[C@H](COC(=O)c2cc(O)c(O)c(O)c2)[C@@H](O)[C@H](O)[C@H]1O` [GALLOMYRTUCOMMULONE A], the MIC against Staphylococcus aureus [1] turned out to be 128 µg/mL (≈ 224 µM); in the test on Staphylococcus aureus [2] it was 256 µg/mL (≈ 449 µM); with Staphylococcus aureus [3] it was 128 µg/mL (≈ 224 µM); in the test on Staphylococcus aureus [4], 128 µg/mL (≈ 224 µM); against Staphylococcus aureus [5] it was 256 µg/mL (≈ 449 µM).
